GPR7 antagonist: antagonists of human GPR7 (neuropeptides B/W receptor 1) | P48145 | GPR7-expressing cells, fluorescence antagonist assay | inhibition, % at 4.4 µM | 1.1% of 290,000 active | AID 1861; in the data active = inhibition above about 16%, passing the limit was not always enough;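 note: cells stimulated with the agonist NPW; 0% = agonist with vehicle and 100% = vehicle without agonist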
Target sequence (P48145 whole entry, looked up): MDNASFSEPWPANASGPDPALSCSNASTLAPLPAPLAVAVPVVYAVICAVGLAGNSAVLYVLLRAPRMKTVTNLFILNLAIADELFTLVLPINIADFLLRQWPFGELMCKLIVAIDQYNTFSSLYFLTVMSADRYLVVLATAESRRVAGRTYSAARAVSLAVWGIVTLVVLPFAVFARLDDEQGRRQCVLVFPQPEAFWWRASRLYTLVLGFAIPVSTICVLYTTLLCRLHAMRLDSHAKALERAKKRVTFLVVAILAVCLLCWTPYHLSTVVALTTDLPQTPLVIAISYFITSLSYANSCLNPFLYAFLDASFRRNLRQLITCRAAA
OX1R antag-1: OX1R (human) antagonism; 1.8% of 330,000 active; inhibition, % at 6.6 µM; O43613; OX1R-expressing cells, FRET antagonist read-out; in the data active = inhibition mostly above about 38%, no sharp cut-off; inactive = mostly below about 40%;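 note: 0% = agonist challenge alone and 100% = reference antagonist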
TAAR1 agonist: agonists of human TAAR1 | Q96RJ0 | CHO RD-HGA16 TAAR1, Fluo-8 calcium fluorescence; vehicle wells 0%, saturating PEA agonist 100% | activation, % at 3 µM | 0.99% of 360,000 active;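 active = activation above the mean activation of all test compounds in the run plus 3 SD, cut at about 38% in these data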
Target sequence (Q96RJ0 whole entry, looked up): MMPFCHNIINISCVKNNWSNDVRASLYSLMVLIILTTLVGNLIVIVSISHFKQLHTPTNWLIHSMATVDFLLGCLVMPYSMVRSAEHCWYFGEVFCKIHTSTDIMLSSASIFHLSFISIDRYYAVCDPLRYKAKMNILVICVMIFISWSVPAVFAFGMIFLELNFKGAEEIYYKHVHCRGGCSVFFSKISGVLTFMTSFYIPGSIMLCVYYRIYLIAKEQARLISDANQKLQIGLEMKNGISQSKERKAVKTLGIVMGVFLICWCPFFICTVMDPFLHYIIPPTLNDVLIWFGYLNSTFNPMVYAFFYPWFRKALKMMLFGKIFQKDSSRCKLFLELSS
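Test system: RD-HGA16 (CHO) cells co-expressing Gα16 and hTAAR1; dosing: one-point dosing at 3 µM (nominal); timing: 17-24 h seeding, 75 min 37 °C dye, 30 min RT; signal: kinetic Fluo-8 calcium fluorescence; read-out basis: % activation relative to PEA EC100 response; controls: DMSO and PEA EC100; replicates: n 1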
CHO parental Ca: counter-screen for OX1R antagonists: effect in parental CHO cells. 0.63% of 330,000 active. inhibition, % at 5.6 µM. AID 463079. parental CHO-K1, ATP-induced calcium, Fluo-8 fluorescence;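 active = inhibition above that plate's mean sample inhibition plus 3 SD, cut at about 26% in these data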;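 note: 0% = ATP-challenged DMSO wells and 100% = DMSO wells without ATP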
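Assay system: untransfected parental CHO cell line. Also added: ATP agonist challenge. Dosing: one dose, 5.6 µM nominal. Measured by: Fluo-8 fluorescence. Read-out: % inhibition. Benchmarks: ATP wells versus no-ATP DMSO wells. Repeats: no replicates.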
TAAR1 antagonist: antagonists of human TAAR1 | Q96RJ0 | CHO RD-HGA16 TAAR1, Fluo-8 calcium fluorescence, antagonist | inhibition, % at 3 µM | 1.5% of 360,000 active | AID 624466;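 active = inhibition above a per-plate cutoff, the mean inhibition of test compounds on that plate plus 3 SD, cut at about 49% in these data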;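 note: 0% = DMSO plus EC80 beta-PEA response and 100% = DMSO alone without agonist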
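Test system – hTAAR1-expressing CHO RD-HGA16 cells, Gα16-coupled · Also added – β-PEA at EC80 concentration, post-compound challenge · Compound – 3 µM, single point · Incubation – dye loading 75 min at 37 °C, then 30 min room temperature · Measured by – Fluo-8 intracellular calcium dye fluorescence, real-time kinetic reads · Benchmarks – vehicle and agonist controls · Replicates – singlicate, one well per test compound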
OX1R antag-2: human HCRTR1 antagonism | CHO/OX1R cells, Fluo-8 calcium fluorescence, orexin A | inhibition, % at 5 µM | 0.43% of 330,000 active;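 active = inhibition above its plate's threshold, mean inhibition of all tested compounds on the plate plus 3 SD, cut at about 37% in these data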;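 note: 0% = orexin A challenge wells and 100% = SB-334867-A antagonist wells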
GPR7 antag conf: human GPR7 antagonism, confirmation assay | GPR7-expressing cells, calcium fluorescence antagonist mode | 52% of 2,400 active | AID 1952 | shares compounds with GPR7 antagonist | inhibition, % at 4.4 µM; in the data active = inhibition above about 24%;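 note: stimulated with the GPR7 agonist NPW; 0% = agonist plus vehicle and 100% = vehicle alone without agonist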
MCHR1 antag: counter-screen for GPR7 antagonists: antagonists of human MCHR1; shares compounds with GPR7 antagonist; MCHR1-expressing cells, fluorescence antagonist assay; inhibition, % at 4.4 µM; 62% of 2,400 active; in the data active = inhibition above about 22%;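 note: 0% = vehicle with agonist and 100% = vehicle without agonist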
* = called active by the depositor. Only some compounds are listed: those with a hit (about 4.6% of all), similar ones and a draw of the others.

Screening Cc1ccc(-c2nc(C(=O)NCCCN(C)C)cc3c2[nH]c2ccccc23)cc1 returned GPR7 antagonist 10, OX1R antag-1 10, TAAR1 agonist -1, CHO parental Ca -1, TAAR1 antagonist -13 and OX1R antag-2 -15.
Screening Cc1ccc(-c2csc(NC(=O)C3CCN(S(=O)(=O)c4cccs4)CC3)n2)cc1 returned GPR7 antagonist 39*, OX1R antag-1 15, TAAR1 agonist 1, CHO parental Ca 22, TAAR1 antagonist 1, OX1R antag-2 6, GPR7 antag conf 43* and MCHR1 antag 57*.
For Cc1ccc2sc(N(CCCN(C)C)C(=O)c3ccc(Br)s3)nc2c1C the results were GPR7 antagonist 41*, OX1R antag-1 21, TAAR1 agonist 27, CHO parental Ca 2, TAAR1 antagonist 19, OX1R antag-2 -20, GPR7 antag conf 51* and MCHR1 antag 56*.
CN1CCN(c2ccc(C(F)(F)F)cc2NC(=O)Nc2ccccc2)CC1 was read as GPR7 antagonist 62*, OX1R antag-1 -6, TAAR1 agonist 52*, CHO parental Ca 27, TAAR1 antagonist 29, OX1R antag-2 17, GPR7 antag conf 43* and MCHR1 antag 49*.
Screening CC(=O)Nc1ccc2ccccc2c1 returned GPR7 antagonist 7, OX1R antag-1 17, CHO parental Ca -4 and OX1R antag-2 6.
Cc1cccc2sc(N(CCCN(C)C)C(=O)CCc3ccccc3)nc12 was read as GPR7 antagonist 23*, OX1R antag-1 9, TAAR1 agonist 13, CHO parental Ca 12, TAAR1 antagonist 4, OX1R antag-2 -12, GPR7 antag conf 61* and MCHR1 antag 56*.
O=C(NCc1ccc(Cl)cc1)c1cc(S(=O)(=O)N2CCCCC2)c[nH]1 was read as GPR7 antagonist -10, OX1R antag-1 14, TAAR1 agonist 5, CHO parental Ca 6, TAAR1 antagonist -3 and OX1R antag-2 -8.
For Cc1ccc(OCC(=O)Nc2ccc3c(c2)C(=O)NC3=O)cc1 the results were GPR7 antagonist 28*, OX1R antag-1 30, TAAR1 agonist 3, CHO parental Ca 8, TAAR1 antagonist 12, OX1R antag-2 3, GPR7 antag conf 40* and MCHR1 antag 35*.
Screening O=C(NCC(c1ccco1)N1CCCCC1)c1ccc(S(=O)(=O)Nc2ccccc2)cc1 (centres undefined) returned OX1R antag-1 9, TAAR1 agonist 15, CHO parental Ca -10, TAAR1 antagonist -16 and OX1R antag-2 -11.
COc1ccccc1Cn1c(CCCO)nc2ccccc21 was read as GPR7 antagonist 10, OX1R antag-1 11, TAAR1 agonist 15, CHO parental Ca -14, TAAR1 antagonist -2, OX1R antag-2 -14, GPR7 antag conf -1 and MCHR1 antag -1.
For O=C(Nc1ccc(C(=O)N2CCN(c3ccccc3)CC2)cc1)C1=CSCCO1 the results were GPR7 antagonist -5, OX1R antag-1 12, TAAR1 agonist 4, CHO parental Ca -13, TAAR1 antagonist -3 and OX1R antag-2 -28.
CCCNC(=O)c1cc(C2CCCCN2S(=O)(=O)Cc2cccc(C(F)(F)F)c2)on1 (centres undefined) was read as TAAR1 agonist 0 and TAAR1 antagonist -8.
For CN(C)S(=O)(=O)c1cccc(NC(=S)NC(=O)C2CCCCC2)c1 the results were GPR7 antagonist 32*, OX1R antag-1 10, TAAR1 agonist 14, CHO parental Ca -35, TAAR1 antagonist -7, OX1R antag-2 -40, GPR7 antag conf 1 and MCHR1 antag 35*.
CC(=O)c1ccc(OCC(O)CN(C)CCOc2ccc(Br)cc2)cc1 (centres undefined) was read as GPR7 antagonist 23*, OX1R antag-1 7, TAAR1 agonist 4, CHO parental Ca 17, TAAR1 antagonist 8, OX1R antag-2 -11, GPR7 antag conf 37* and MCHR1 antag 55*.
For O=C(c1ccc(Cl)c(S(=O)(=O)N2CCCCCC2)c1)N1CCCCC1 the results were OX1R antag-1 16, TAAR1 agonist 28, CHO parental Ca 9, TAAR1 antagonist 15, OX1R antag-2 -5 and MCHR1 antag 16.
`Cc1cccc2cc(CNCC3CCCO3)c(Cl)nc12` (centres undefined) gave GPR7 antagonist 22*, OX1R antag-1 18, TAAR1 agonist 0, CHO parental Ca -19, TAAR1 antagonist -10, OX1R antag-2 -19, GPR7 antag conf -3 and MCHR1 antag 7.
Screening CC(=O)Nc1ccc(S(=O)(=O)N2CCN(c3nc4ccccc4n3CC(C)C)CC2)cc1 returned GPR7 antagonist 27*, TAAR1 agonist 5, TAAR1 antagonist 13, GPR7 antag conf -10 and MCHR1 antag 5.
`O=C(CCC(=O)N1CCCCCC1)Nc1ccc([N+](=O)[O-])cc1` gave GPR7 antagonist 34*, OX1R antag-1 20, TAAR1 agonist 4, CHO parental Ca -5, TAAR1 antagonist -15, OX1R antag-2 -1, GPR7 antag conf 3 and MCHR1 antag 8.
For CCn1c(SCC(=O)c2[nH]c(C)c(C(C)=O)c2C)nnc1-c1cccs1 the results were GPR7 antagonist -1, OX1R antag-1 11, TAAR1 agonist 22, CHO parental Ca 5, TAAR1 antagonist 21 and OX1R antag-2 -12.
For O=C(NN1C(=O)C2C3C=CC(C3)C2C1=O)c1ccncc1 (centres undefined) the results were GPR7 antagonist 3, OX1R antag-1 4, TAAR1 agonist 1, CHO parental Ca -9, TAAR1 antagonist -15 and OX1R antag-2 4.
N#Cc1ccsc1NC(=O)CCN1C(=O)C2CCCCC2C1=O (centres undefined) was read as OX1R antag-1 9, TAAR1 agonist 1, CHO parental Ca -14, TAAR1 antagonist -16 and OX1R antag-2 -18.
Screening COC(=O)CC1(C(=O)OC)Oc2ccc(Br)cc2C(=O)N1c1cccc(Cl)c1Cl (centres undefined) returned GPR7 antagonist 30*, OX1R antag-1 10, TAAR1 agonist 3, CHO parental Ca -29, TAAR1 antagonist 11, OX1R antag-2 -16, GPR7 antag conf 32* and MCHR1 antag 53*.
For CN(C(=O)c1cc([N+](=O)[O-])ccc1N1CCCC1)C1CCCCC1 the results were GPR7 antagonist 34*, OX1R antag-1 31, TAAR1 agonist -2, CHO parental Ca -20, TAAR1 antagonist 2, OX1R antag-2 -26, GPR7 antag conf 29* and MCHR1 antag 24*.
Cc1ccn(CC(=O)N2CCCC(N3CCN(c4cccc(C(F)(F)F)c4)CC3)C2)n1 (centres undefined) was read as TAAR1 agonist -1 and TAAR1 antagonist -7.
